Structures can show the parent of a compound that is named as a salt.
Columns and labels:
HCV NS3h [1] = molecular target: T1, HCV NS3h (Hepatitis C virus genotype 1b, UniProt Q9WMX2); test: biochemical; format: binding; details: for Cy5-dT15-NS3h Binding % Inhibition (LOPAC screen): LOPAC samples at 100 µM, 100 µM
E. coli SSB = E. coli SSB (Escherichia coli, UniProt P0AGE0); test: Escherichia coli SSB FP assay; format: binding
HCV NS3h [2] = molecular target: T1, HCV NS3h; test: NS3h molecular beacon-based helicase assay; format: biochemical; details: for IC50: n=3
[3] = system: HCV RLuc replicon in Huh7.5 cells; test: HCV Renilla luciferase subgenomic replicon assay; format: cell-based; details: Hepatitis C virus, Huh7.5, 72 h, read-out: HCV replicon IC50 ± SD
[4] = Cell Titer-Glo cell viability assay; format: cell-based; details: human, Huh-7.5 cells
Summary of the method: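 Huh-7.5 cells carrying a stable HCV Renilla luciferase replicon, seeded at 10 000 cells/well, attached 4–5 h in DMEM with 10% FBS, glutamine, penicillin/streptomycin and non-essential amino acids. Test compound added in DMSO (0.5% final). Incubated 72 h at 37°C, 5% CO2. Cells washed, lysed by shaking in medium plus CellTiter-Glo, 30 min at 23°C. Luminescence read 1 s, normalized to DMSO-only. Triplicates.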

NS3h = molecular target: T2, NS3h (Hepatitis C virus genotype 1b, UniProt Q9WMX2); test: NS3h ATP hydrolysis; format: biochemical; details: preliminary
T2 sequence (Q9WMX2 1193-1657 limits assumed): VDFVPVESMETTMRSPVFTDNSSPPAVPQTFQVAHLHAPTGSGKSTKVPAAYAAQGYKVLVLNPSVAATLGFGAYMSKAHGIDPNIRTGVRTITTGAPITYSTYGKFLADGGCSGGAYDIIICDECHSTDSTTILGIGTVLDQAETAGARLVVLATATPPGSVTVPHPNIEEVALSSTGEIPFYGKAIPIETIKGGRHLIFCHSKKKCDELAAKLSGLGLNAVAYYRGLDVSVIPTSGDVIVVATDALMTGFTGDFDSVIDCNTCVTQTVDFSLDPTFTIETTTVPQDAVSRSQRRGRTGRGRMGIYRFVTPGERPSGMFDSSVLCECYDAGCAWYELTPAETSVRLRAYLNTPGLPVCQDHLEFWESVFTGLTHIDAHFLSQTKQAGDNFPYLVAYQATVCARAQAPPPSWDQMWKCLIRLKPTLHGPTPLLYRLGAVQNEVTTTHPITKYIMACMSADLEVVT

SSB = SSB (Escherichia coli, UniProt P0AGE0 1-178); test: fluorescence polarization
[5] = NS3h helicase assays DNA IC50 ± SD, DNA substrate
[6] = NS3h helicase assays RNA IC50 ± SD, RNA substrate

Sequence of E. coli SSB (P0AGE0 2-178 limits assumed): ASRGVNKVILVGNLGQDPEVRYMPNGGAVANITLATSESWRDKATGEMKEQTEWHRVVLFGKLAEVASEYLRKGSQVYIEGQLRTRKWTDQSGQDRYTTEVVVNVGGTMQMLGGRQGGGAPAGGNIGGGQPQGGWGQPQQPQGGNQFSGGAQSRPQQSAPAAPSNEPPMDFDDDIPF
Sequence of SSB (P0AGE0 whole entry): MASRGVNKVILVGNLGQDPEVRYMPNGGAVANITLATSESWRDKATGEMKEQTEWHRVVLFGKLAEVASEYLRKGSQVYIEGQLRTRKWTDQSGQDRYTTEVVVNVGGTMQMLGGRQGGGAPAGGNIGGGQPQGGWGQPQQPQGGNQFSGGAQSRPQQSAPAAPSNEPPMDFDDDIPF

O=C(O)C1=CC(=C(c2ccc(O)c(C(=O)O)c2)c2ccc(O)c(C(=O)O)c2)C=CC1=O [ATA, aurintricarboxylic acid]
IC50 (HCV NS3h [1]): 1.4 ± 0.1 µM
Cy5-dT15-NS3h Binding % Inhibition (LOPAC screen) (HCV NS3h [1]): more than 60%
IC50 (E. coli SSB): 1 ± 0.1 µM
IC50 (HCV NS3h [2]; [5]): 0.6 ± 0.1 µM
IC50 (HCV NS3h [2]; [6]): 0.8 ± 0.2 µM
IC50 [3]: 98 ± 30 µM
CC50 at 72 h [4]: > 100 µM
ability of NS3h to cleave ATP in the absence of DNA or RNA (NS3h): inhibits

Nc1ccc2cc3ccc(N)cc3nc2c1 [proflavin]
effect on MBHA (HCV NS3h [2]): inhibit

CN1CCN(c2ccc3[nH]c(-c4ccc5[nH]c(-c6ccc(O)cc6)nc5c4)nc3c2)CC1 [H33258]
effect on FP-based NS3h binding assay (HCV NS3h [1]): increased polarization

CN1/C(=C/C=C/c2cc[n+](CCC[N+](C)(C)C)c3ccccc23)Sc2ccccc21.[I-].[I-] [TO-PRO3]
effect on FP-based NS3h binding assay (HCV NS3h [1]): increased polarization

Cn1cc(NC(=O)c2cc(NC(=O)CN=C(N)N)cn2C)cc1C(=O)NCCC(=N)N [netropsin]
effect on MBHA (HCV NS3h [2]): inhibit

CCCN(CCCN(C)C)c1cc(/C=C2/Sc3ccccc3N2C)c2ccccc2[n+]1-c1ccccc1 [SYBR green I]
effect on MBHA (HCV NS3h [2]): inhibit

CC(=O)NCC(=O)O.CC(=O)NCC(=O)O.N=C(N)c1ccc(N=NNc2ccc(C(=N)N)cc2)cc1 [berenil]
effect on MBHA (HCV NS3h [2]): inhibit

Nc1ncnc2c1ncn2[C@@H]1O[C@H](COP(=O)(O)CP(=O)(O)OP(=O)([O-])[O-])[C@H](O)C1O.[Li+].[Li+] (stereo partly drawn) [α,β-methylene ATP, alpha,beta-Methylene adenosine 5'-triphosphate dilithium]
effect on FP-based NS3h binding assay (HCV NS3h [1]): did not inhibit

Cc1ccc(C(=O)Nc2ccc(S(=O)(=O)O)c3cc(S(=O)(=O)O)cc(S(=O)(=O)O)c23)cc1NC(=O)c1cccc(NC(=O)Nc2cccc(C(=O)Nc3cc(C(=O)Nc4ccc(S(=O)(=O)O)c5cc(S(=O)(=O)O)cc(S(=O)(=O)O)c45)ccc3C)c2)c1 [Suramin, suramin sodium salt]
IC50 (HCV NS3h [1]): 3.6 ± 0.3 µM
Cy5-dT15-NS3h Binding % Inhibition (LOPAC screen) (HCV NS3h [1]): more than 60%
IC50 (E. coli SSB): 0.3 µM
IC50 (HCV NS3h [2]; [5]): 3.7 ± 0.7 µM
IC50 (HCV NS3h [2]; [6]): 8.9 ± 2 µM
IC50 [3]: 38 ± 9.3 µM
CC50 at 72 h [4]: > 50 µM

TTTTTTTTTTTTTTT (ssDNA) [Cy5-dT15]
apparent K (half saturation) (SSB): 9.6 ± 2 nM

— paper PMC3458564 (Nucleic Acids Research, 2012)
